Experimental findings from ChEMBL document CHEMBL2440040, “Synthesis of 4″-O-desosaminyl clarithromycin derivatives and their anti-bacterial activities” (2013) are described below.

Converted amounts (≈) assume the structure as drawn.

What all share (format): functional
Experiment [1] concerns Streptococcus pyogenes. Briefly: Antibacterial activity against erythromycin-resistant Streptococcus pyogenes 11-2 by broth microdilution method.
Experiment [2] relates to Streptococcus pneumoniae. Briefly: Antibacterial activity against erythromycin-sensitive Streptococcus pneumoniae 12-1 by broth microdilution method. A digest of the protocol: (§1)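 Strains obtained from the Institute of Medicinal Biotechnology, Academy of Medical Sciences & Peking Union Medical College. MIC determined in vitro by broth microdilution following NCCLS recommendations.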
On the technique in general: Dilution methods test growth across graded concentrations, often in twofold steps.

Experiment [3] deals with Staphylococcus epidermidis. Briefly: Antibacterial activity against methicillin-resistant Staphylococcus epidermidis 12-4 by broth microdilution method.
The subject of experiment [4] is Staphylococcus aureus. The experiment is described as follows: Antibacterial activity against methicillin-sensitive Staphylococcus aureus 12-32 by broth microdilution method. In short, it runs like this: as §1
In experiment [5] the test system is Streptococcus pneumoniae. The experiment is described as follows: Antibacterial activity against erythromycin-resistant Streptococcus pneumoniae 12-6 by broth microdilution method.
Experiment [6] has as its system Staphylococcus epidermidis. The experiment is described as follows: Antibacterial activity against methicillin-resistant Staphylococcus epidermidis 12-11 by broth microdilution method.
Experiment [7] concerns Streptococcus pneumoniae. The experiment is described as follows: Antibacterial activity against erythromycin-resistant Streptococcus pneumoniae 12-5 by broth microdilution method.
The subject of experiment [8] is Streptococcus pyogenes. Briefly: Antibacterial activity against erythromycin-sensitive Streptococcus pyogenes ATCC 19625 by broth microdilution method. In short, it runs like this:
as §1

The subject of experiment [9] is Streptococcus pneumoniae. Briefly: Antibacterial activity against erythromycin-sensitive Streptococcus pneumoniae 12-4 by broth microdilution method.
The subject of experiment [10] is Staphylococcus epidermidis. Briefly: Antibacterial activity against methicillin-sensitive Staphylococcus epidermidis ATCC 12228 by broth microdilution method. In short, it runs like this: as §1
The subject of experiment [11] is Staphylococcus aureus. The experiment is described as follows: Antibacterial activity against methicillin-resistant Staphylococcus aureus 12-31 by broth microdilution method.
In experiment [12] the test system is Staphylococcus aureus. Briefly: Antibacterial activity against methicillin-sensitive Staphylococcus aureus ATCC 29213 by broth microdilution method. A digest of the protocol:
as §1

Experiment [13] deals with Staphylococcus epidermidis. Briefly: Antibacterial activity against methicillin-sensitive Staphylococcus epidermidis 11-20 by broth microdilution method. In short, it runs like this: as §1
In experiment [14] the test system is Streptococcus pneumoniae. Briefly: Antibacterial activity against erythromycin-sensitive Streptococcus pneumoniae 12-14 by broth microdilution method. In short, it runs like this: as §1
In experiment [15] the test system is Staphylococcus epidermidis. The experiment is described as follows: Antibacterial activity against methicillin-sensitive Staphylococcus epidermidis 12-5 by broth microdilution method. A digest of the protocol: as §1
Experiment [16] deals with Streptococcus pneumoniae. Briefly: Antibacterial activity against erythromycin-sensitive Streptococcus pneumoniae 12-10 by broth microdilution method. In short, it runs like this: as §1
Experiment [17] has as its system Streptococcus pneumoniae. Briefly: Antibacterial activity against erythromycin-sensitive Streptococcus pneumoniae 12-8 by broth microdilution method. In short, it runs like this:
as §1

For orientation: MIC means the least concentration at which growth counts as inhibited. Higher therefore signals a less susceptible organism. With `CC[C@H]1OC(=O)[C@H](C)[C@@H](O[C@H]2C[C@@](C)(OC)[C@@H](O[C@@H]3O[C@H](C)[C@@H](OCc4ccccc4)[C@H](N(C)C)[C@H]3OC(=O)c3ccccc3)[C@H](C)O2)[C@H](C)[C@@H](O[C@@H]2O[C@H](C)C[C@H](N(C)C)[C@H]2O)[C@@](C)(OC)C[C@@H](C)C(=O)[C@H](C)[C@@H](O)[C@]1(C)O`, the minimum inhibitory concentration (MIC) in experiment [1] was above 32 µg/mL; in experiment [2], above 32 µg/mL; in [3], above 32 µg/mL; in [4] it was above 32 µg/mL; in experiment [5], 32 µg/mL (≈ 28.7 µM); in [6], above 32 µg/mL. The MIC is 32 µg/mL (≈ 28.7 µM) in [7]; above 32 µg/mL in experiment [8]; 32 µg/mL (≈ 28.7 µM) in experiment [9]; above 32 µg/mL in experiment [10]; above 32 µg/mL in experiment [11]; above 32 µg/mL in experiment [12]. Further, the MIC in experiment [13] is above 32 µg/mL; in experiment [14] it was 32 µg/mL (≈ 28.7 µM); in experiment [15], above 32 µg/mL; in experiment [16] it was 16 µg/mL (≈ 14.3 µM); in experiment [17], 2 µg/mL (≈ 1.79 µM).
With `CC[C@H]1OC(=O)[C@H](C)[C@@H](O[C@H]2C[C@@](C)(OC)[C@@H](O)[C@H](C)O2)[C@H](C)[C@@H](O[C@@H]2O[C@H](C)C[C@H](N(C)C)[C@H]2O)[C@](C)(OC)C[C@@H](C)C(=O)[C@H](C)[C@@H](O)[C@]1(C)O` [CLARITHROMYCIN], the minimum inhibitory concentration (MIC) is 4 µg/mL (≈ 5.35 µM) in [1]; 1 µg/mL (≈ 1.34 µM) in [2]; 32 µg/mL (≈ 42.8 µM) in experiment [3]; 4 µg/mL (≈ 5.35 µM) in experiment [4]; above 32 µg/mL in experiment [5]; 4 µg/mL (≈ 5.35 µM) in experiment [6]. Besides, the minimum inhibitory concentration (MIC) was above 32 µg/mL in experiment [7]; at most 1 µg/mL in [8]; 2 µg/mL (≈ 2.67 µM) in experiment [9]; at most 1 µg/mL in experiment [10]; above 32 µg/mL in [11]; at most 1 µg/mL in [12]. Further, the MIC is 8 µg/mL (≈ 10.7 µM) in [13]; 1 µg/mL (≈ 1.34 µM) in [14]; at most 1 µg/mL in experiment [15]; 1 µg/mL (≈ 1.34 µM) in experiment [16]; 1 µg/mL (≈ 1.34 µM) in [17].
Consider `CC[C@H]1OC(=O)[C@H](C)[C@@H](O[C@H]2C[C@@](C)(OC)[C@@H](O[C@@H]3O[C@H](C)[C@@H](OCc4ccccc4)[C@H](N(C)C)[C@H]3O)[C@H](C)O2)[C@H](C)[C@@H](O[C@@H]2O[C@H](C)C[C@H](N(C)C)[C@H]2O)[C@@](C)(OC)C[C@@H](C)C(=O)[C@H](C)[C@@H](O)[C@]1(C)O`, for which the minimum inhibitory concentration (MIC) in experiment [1] was above 32 µg/mL; in [2], 32 µg/mL (≈ 31.6 µM); in experiment [3], above 32 µg/mL; in [4] it was above 32 µg/mL; in [5], 32 µg/mL (≈ 31.6 µM); in experiment [6] it was above 32 µg/mL. The MIC in experiment [7] is 32 µg/mL (≈ 31.6 µM); in experiment [8] it was 32 µg/mL (≈ 31.6 µM); in experiment [9] it was 32 µg/mL (≈ 31.6 µM); in experiment [10] it was above 32 µg/mL; in experiment [11], above 32 µg/mL; in [12] it was above 32 µg/mL. Moreover, the MIC is above 32 µg/mL in experiment [13]; 32 µg/mL (≈ 31.6 µM) in [14]; above 32 µg/mL in [15]; 32 µg/mL (≈ 31.6 µM) in experiment [16]; 32 µg/mL (≈ 31.6 µM) in experiment [17].
As to `CC[C@H]1OC(=O)[C@H](C)[C@@H](O[C@H]2C[C@@](C)(OC)[C@@H](O[C@@H]3O[C@H](C)[C@@H](O)[C@H](N(C)C)[C@H]3OC(=O)c3ccccc3)[C@H](C)O2)[C@H](C)[C@@H](O[C@@H]2O[C@H](C)C[C@H](N(C)C)[C@H]2O)[C@@](C)(OC)C[C@@H](C)C(=O)[C@H](C)[C@@H](O)[C@]1(C)O`, the minimum inhibitory concentration (MIC) in experiment [1] was above 32 µg/mL; in [2], above 32 µg/mL; in [3], 16 µg/mL (≈ 15.6 µM); in [4] it was above 32 µg/mL; in experiment [5], above 32 µg/mL; in experiment [6] it was 16 µg/mL (≈ 15.6 µM). Further, the MIC in experiment [7] is 32 µg/mL (≈ 31.2 µM); in experiment [8] it was 8 µg/mL (≈ 7.8 µM); in [9] it was 32 µg/mL (≈ 31.2 µM); in experiment [10], above 32 µg/mL; in experiment [11], above 32 µg/mL; in experiment [12] it was 16 µg/mL (≈ 15.6 µM). In addition, the minimum inhibitory concentration (MIC) amounted to 32 µg/mL (≈ 31.2 µM) in experiment [13]; 16 µg/mL (≈ 15.6 µM) in [14]; 32 µg/mL (≈ 31.2 µM) in [15]; 16 µg/mL (≈ 15.6 µM) in experiment [16]; 4 µg/mL (≈ 3.9 µM) in experiment [17].
On to `CC[C@H]1OC(=O)[C@H](C)[C@@H](O[C@H]2C[C@@](C)(OC)[C@@H](O[C@@H]3O[C@H](C)[C@@H](O)[C@H](N(C)C)[C@H]3OC(=O)c3ccccc3)[C@H](C)O2)[C@H](C)[C@@H](O[C@@H]2O[C@H](C)C[C@H](N(C)C)[C@H]2O)[C@@](C)(OC)C[C@@H](C)C(=O)[C@H](C)[C@H]2OC(=O)O[C@@]21C`, for which the minimal inhibitory concentration (MIC) in experiment [1] was 32 µg/mL (≈ 30.4 µM); in experiment [2], 1 µg/mL (≈ 0.951 µM); in experiment [3], 8 µg/mL (≈ 7.61 µM); in [4], 2 µg/mL (≈ 1.9 µM); in experiment [5] it was 32 µg/mL (≈ 30.4 µM); in [6] it was at most 1 µg/mL. Besides, the minimal inhibitory concentration (MIC) was 32 µg/mL (≈ 30.4 µM) in experiment [7]; 1 µg/mL (≈ 0.951 µM) in experiment [8]; 16 µg/mL (≈ 15.2 µM) in experiment [9]; 2 µg/mL (≈ 1.9 µM) in [10]; above 32 µg/mL in experiment [11]; 2 µg/mL (≈ 1.9 µM) in experiment [12]. Further, the MIC in [13] came out at 4 µg/mL (≈ 3.8 µM); in [14] it was 2 µg/mL (≈ 1.9 µM); in experiment [15], 2 µg/mL (≈ 1.9 µM); in experiment [16], 2 µg/mL (≈ 1.9 µM); in experiment [17] it was 1 µg/mL (≈ 0.951 µM).
